This is a sample that favours compounds with a hit; in the whole collection about 1.8% have one here.
HKDC1 inh: HKDC1 hexokinase inhibitors, primary screen, biochemical, fluorescence, uHTS | AID 493160, 2011 | recombinant HKDC1, G6PDH/diaphorase resazurin coupled fluorescence | 0.16% of 340,000 active | inhibition, % at 20 µM;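 active means inhibition above about 35% when tested at 20 µM, limit read from the data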;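 further: plate controls were DMSO wells with enzyme for no effect and DMSO wells lacking enzyme for full effect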
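Material – in-house recombinant HK5 (HKDC1) enzyme · Quantity – HKDC1 at 5 µg/mL · Buffer or medium – pH 8.0 Tris buffer with 10 mM MgCl2 · Reagent – glucose with 1 mM ATP · Dosing – single 20 µM dose · Times – reaction time 90 min, room temperature, protected from light · Technique – resorufin fluorescence at 613 nm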
DNMT1 block: human DNMT1 methyltransferase inhibitors, primary screen, biochemical, molecular beacon, fluorescence, HinP1I cleavage, uHTS | DNA (cytosine-5)-methyltransferase 1 (Homo sapiens), P26358 | inhibition (reported as % activation of signal), % at 10 µM | 0.83% of 360,000 active; in the data active means inhibition above about 50%
LMPTP inh: LMPTP phosphatase inhibitors, primary screen, biochemical, fluorescence intensity, uHTS. recombinant LMPTP-A, OMFP fluorogenic substrate. AID 651560, 2012. 0.22% of 360,000 active. inhibition, % at 20 µM;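 active means compounds that cut the enzyme signal by at least half of the control window in the single-dose screen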;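 further: plate controls were DMSO wells with enzyme plus substrate for no effect and substrate without enzyme for full effect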
Target sequence (P24666 whole entry, looked up): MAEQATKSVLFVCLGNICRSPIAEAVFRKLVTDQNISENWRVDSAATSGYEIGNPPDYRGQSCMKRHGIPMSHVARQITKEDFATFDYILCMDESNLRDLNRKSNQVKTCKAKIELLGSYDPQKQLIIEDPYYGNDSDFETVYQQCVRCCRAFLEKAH
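Test system: LMPTP-A, protein tyrosine phosphatase of low molecular weight; Input: 0.625 nM enzyme; Incubation: 50 min dark incubation at room temperature; Signal: endpoint fluorescence intensity from OMFP dephosphorylation; Read-out basis: % inhibition versus control wells.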
Scp-1 inhibitor: Scp-1 phosphatase inhibitors, primary screen, biochemical, colorimetric, uHTS. Carboxy-terminal domain RNA polymerase II polypeptide A small phosphatase 1 (Homo …. Recombinant Scp1, phosphopeptide, malachite green phosphate absorbance. inhibition, % at 20 µM. 0.88% of 340,000 active. AID 493091, 2011;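 active means inhibition above about 50% at 20 µM, limit read from the data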;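 further: plate controls were DMSO wells with enzyme for no effect and wells lacking enzyme for full effect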
Target sequence (Q9GZU7 76-261 limits assumed): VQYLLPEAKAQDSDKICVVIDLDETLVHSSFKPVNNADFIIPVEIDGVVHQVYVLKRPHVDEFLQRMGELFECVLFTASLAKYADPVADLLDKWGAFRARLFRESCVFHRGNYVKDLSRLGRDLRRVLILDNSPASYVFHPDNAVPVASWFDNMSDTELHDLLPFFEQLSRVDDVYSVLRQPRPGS
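Times: enzyme reaction 45 min at room temperature, colour 5 min, stabilisation 30 min. Material: SCP-1 catalytic fragment, aa 76-261. Medium: Acidic Tris acetate buffer with magnesium and detergent. Signal: colorimetric free-phosphate detection, absorbance 630 nm. Read-out basis: % inhibition of SCP-1 phosphate liberation. Reagent: Phosphorylated 17-residue peptide substrate.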
SUMO1-SIM PPI: modulators of SUMO1 protein-protein interactions, primary screen, biochemical, uHTS. Small ubiquitin-related modifier 1 (Homo sapiens), P63165. 0.33% of 360,000 active. inhibition, % at 20 µM. SUMO1 binding to a labelled peptide, TR-FRET, 1 h; in the data active means inhibition above about 37%
Target sequence (P63165 whole entry, looked up): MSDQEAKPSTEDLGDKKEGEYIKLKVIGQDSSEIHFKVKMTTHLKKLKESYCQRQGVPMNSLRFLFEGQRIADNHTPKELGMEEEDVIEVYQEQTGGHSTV
STEP block: STEP phosphatase inhibitors, primary screen, biochemical, fluorescence intensity, uHTS. Tyrosine-protein phosphatase non-receptor type 5 (Homo sapiens), P54829. recombinant STEP, OMFP fluorogenic substrate. inhibition, % at 20 µM. 0.25% of 360,000 active. AID 588621, 2011;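 active means inhibition at 20 µM, scaled per plate between control wells, above about 37%, limit read from the data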;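 further: 0% = DMSO with enzyme and substrate and 100% = substrate only without enzyme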
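System: isolated STEP enzyme; schedule: 20 min enzyme reaction at room temperature, protected from light; medium: Bis-Tris buffer pH 6.0, 2.5 mM DTT, 0.005% Tween 20; signal: fluorescence, 480/540 nm; dosing: single compound dose of 20 µM, 1% DMSO final; also added: OMFP substrate, 25 µM final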
HKDC1 act conf: HKDC1 hexokinase activators, confirmation, biochemical, single concentration | shares compounds with HKDC1 inh | recombinant HKDC1, G6PDH/diaphorase resazurin fluorescence; active compounds read low | inhibition, % at 20 µM | 14% of 740 active | AID 504708, 2011;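 active means inhibition at or below a set negative limit, negative inhibition meaning the enzyme was activated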
DNMT1 interf DR: spectral interference with molecular beacon fluorescence, dose response, artefact control for DNMT1 inhibitor project, biochemical, fluorescent molecular beacon; shares compounds with DNMT1 block; spectral interference counter-screen; IC50, µM; 200 tested, under 10 active; call rule not given here
DNMT1 confirm: DNMT1 methyltransferase inhibitor retest, confirmation, biochemical, molecular beacon, fluorescence, single concentration; shares compounds with DNMT1 block; DNMT1 molecular beacon HinP1I cleavage; inhibition, % at 10 µM; 8% of 2,300 active;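 active means average inhibition of at least 30% in the single-concentration confirmation test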
DNMT1 interf: shows spectral interference in the DNMT1 beacon assay | 1% of 2,300 active | DNMT1 molecular beacon spectral interference counterscreen, fluorescence 485/520 | AID 602387 | shares compounds with DNMT1 block | activation (fluorescence interference), % at 10 µM;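 active means activation of at least 30% at 10 µM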;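 further: DNMT1 catalytic domain with a HinP1I cleavage step and a FAM/dabcyl DNA beacon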
Starred values were filed as active, the others as inactive; / = not tested or not shown.

SMILES	HKDC1 inh	DNMT1 block	LMPTP inh	Scp-1 inhibitor	SUMO1-SIM PPI	STEP block	HKDC1 act conf	DNMT1 confirm	DNMT1 interf	others
O=C(Nc1ccc(N2CCCC2)cc1)c1cccc(-c2cc3ccccc3oc2=O)c1	-40	76*	23	-3	-2	9	-25*	-1	4
Cc1cc(N2CCCC2)ccc1NC(=O)COc1ccccc1	-2	64*	25	-7	-13	-1	/	2	1
C[C@H](CO)N1C[C@H](C)[C@@H](CN(C)C(=O)Nc2ccccc2)Oc2ccc(NC(=O)Cc3ccccc3)cc2C1=O	3	3	1	-3	7	-2	/	/	/
NNc1ncnc2sc3c(c12)CCC3	-102	-2	-1	-6	-1	-1	-5	/	/
COc1ccc(/C=N/n2c(C)nc3c([nH]c4ccccc43)c2=O)cc1CN1CCCC(C)(C)C1	-2	54*	1	-4	-3	10	/	4	3
CCc1nn2c(=O)cc(COc3ccc(/C=C4\C(=N)N5N=C(C)SC5=NC4=O)cc3)nc2s1	58*	59*	5	33	24	2	-27	/	/
COc1ccc(C=C2C(=O)OC(C)(C)OC2=O)cc1OC	-1	0	-2	-4	-2	0	/	/	/
CN(Cc1ccccc1)C(=O)COC(=O)c1cc(=O)[nH]c2ccccc12	-7	-1	1	-5	8	0	/	/	/
COc1ccc(CN2CCc3ccccc3C2)c(OC)c1	-5	0	-3	-4	1	3	/	/	/
O=C(COC(=O)c1ccc([N+](=O)[O-])s1)NC(=O)NCc1ccccc1	6	-4	-1	-1	26	-1	/	/	/
COc1ccc(CN2CCN(C(=O)CCC(=O)c3ccc(C)s3)CC2)cc1OC	0	-7	-1	-7	1	0	/	/	/
N=C1N(c2ccccc2)C(=S)C(=Nc2ccccc2)N1c1ccccc1	-77	-6	0	10	-2	4	4	/	/
Cc1ccc(NC(=O)CSc2nnc(-c3ccco3)c(-c3ccco3)n2)cc1	9	92*	8	57*	19	6	/	7	7
O=C1NC(=S)N/C1=C/c1cc2c(cc1[N+](=O)[O-])OCO2	-67	60*	-1	2	55*	3	-37*	30*	-12	DNMT1 interf DR=>99
Nc1nc(-c2ccccc2)c(-c2ccc([N+](=O)[O-])cc2)s1	-4	-2	1	-1	-18	1	/	/	/
CCCCNc1ncnc2c1nnn2Cc1ccccc1Cl	-4	-1	0	-5	4	1	/	/	/
